The values that follow come from PubChem BioAssay AID624467 (The Scripps Research Institute Molecular Screening Center, 2012).

Each structure is given as a SMILES string. Out of some 360,000 compounds screened, about 3,600 (1%) were called active.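 Rule for the calls: active = activation above the mean activation of all test compounds in the run plus 3 SD (cut at about 38% in these data); inactive = the rest.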 What follows is part of a selection rich in actives, with near analogues and random picks from the rest.

Chain of Trace amine-associated receptor 1 (Homo sapiens) (Q96RJ0 whole entry, looked up): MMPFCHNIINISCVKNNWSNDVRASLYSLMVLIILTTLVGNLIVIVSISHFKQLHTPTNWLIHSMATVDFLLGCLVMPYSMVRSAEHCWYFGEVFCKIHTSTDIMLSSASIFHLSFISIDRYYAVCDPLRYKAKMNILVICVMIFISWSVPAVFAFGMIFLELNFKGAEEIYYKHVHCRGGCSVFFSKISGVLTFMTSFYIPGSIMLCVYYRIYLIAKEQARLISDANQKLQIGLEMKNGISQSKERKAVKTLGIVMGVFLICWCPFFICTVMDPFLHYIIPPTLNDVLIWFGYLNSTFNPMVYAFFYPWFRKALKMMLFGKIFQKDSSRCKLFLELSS

This assay has as its target Trace amine-associated receptor 1 (Homo sapiens) (UniProt Q96RJ0). The assay can be described thus: human TAAR1 agonists, primary screen, Fluo-8 calcium fluorescence, CHO RD-HGA16 cells (AID 624467). To be noted: CHO RD-HGA16 TAAR1, Fluo-8 calcium fluorescence; at 3 µM; active compounds read high; vehicle wells 0%, saturating PEA agonist 100%. Summed up: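 System: CHO RD-HGA16 cells carrying human TAAR1 plus Gα16; Incubation: 17-24 h seeding, 75 min 37 °C dye, 30 min RT; Measured by: Fluo-8 fluorescence, 5 s baseline then 140 s kinetic read; Control set: DMSO and PEA EC100; Replication: single well for each compound.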
Turning to `Nc1nc2c(ncn2[C@@H]2O[C@H](C(=O)N[C@H](Cc3ccccc3)C(=O)NCC3CCCCC3)[C@@H](O)[C@H]2O)c(=O)[nH]1`, the activation is 2.45% (inactive).

Consider `O=C(NCc1ccccc1)[C@@H]1CCCN1C(=O)[C@@H](NS(=O)(=O)c1ccc(F)cc1F)C1CCCCC1`, for which the activation is -0.54% (inactive).

For `Cc1ccnc(NC(=O)C(C)N2C(=O)c3ccccc3C2=O)c1` (stereo not given), the activation was 2.11% (inactive).

`Cc1sc(NC(=O)C2C3CCC(O3)C2C(=O)O)c(C(=O)OC(C)C)c1-c1ccc(Cl)cc1` (stereo not given): the activation was 38.3% (active).

Turning to `CCCCn1c(N)c(N(CC(C)C)C(=O)C2CSC3(C)CCC(=O)N23)c(=O)[nH]c1=O` (stereo not given), the activation was 4.3% (inactive).

`C/C(COc1ccccc1)=N\NC(=O)c1nnn(-c2nonc2N)c1-c1ccc(C)cc1`: the activation was 6.16% (inactive).

For the molecule `COc1ccc(CC(=O)Nc2sc(Cc3ccccc3)c(C)c2C(N)=O)cc1`, the activation is 3.38% (inactive).

Turning to `CS(=O)(=O)N(CC(=O)N1CCc2ccccc2C1)c1ccc(Br)cc1`, the activation was 2.37% (inactive).

With `CCOc1cc(C(=O)N2CCc3cc(OC)c(OC)cc3C2)ccc1OC(F)F`, the activation is 3.06% (inactive).

As for `COC(=O)[C@]12C[C@H](CC(=O)NCc3ccc(C)o3)C(=O)N(CCC3=CCCCC3)C1=C[C@H](C(C)(C)C)O[C@@H]2C`, the activation is -2.27% (inactive).

On to `CC(C)CNc1cccc2c1S(=O)(=O)N[C@H](C)CO2`, for which the activation was -0.59% (inactive).

Turning to `CCOc1ccc(-n2c(SCC(=O)NC3CCS(=O)(=O)C3)nnc2-c2cccnc2)cc1` (stereo not given), the activation is -0.1% (inactive).

For the molecule `Cc1cc(C(=O)NNC(=S)Nc2ccccc2C)cs1`, the activation is 7.69% (inactive).

As for `CCCOC(=O)c1ccc(N2C(=O)c3ccccc3C2=O)cc1`, the activation is -1.04% (inactive).

For the molecule `CCCc1nnc(SCC(=O)N2C(C)CCCC2C)n1CC` (stereo not given), the activation was 7.54% (inactive).

As to `O=C(NCC1CCN(Cc2ccccc2Cl)CC1)Nc1cccc(Cl)c1`, the activation was 2.1% (inactive).

For the molecule `Cc1nc(C(=O)NCc2ccccc2)sc1C1(C)CC(c2cccnc2)=NO1` (stereo not given), the activation was 57.5% (active).

With `CCCCOC(=O)CCCc1ccc([N+](=O)[O-])cc1[N+](=O)[O-]`, the activation is -2.61% (inactive).

As to `FC(F)(F)c1ccc(-n2cn[nH]c2=S)cc1`, the activation is 0.73% (inactive).

Turning to `CCC1=Nc2cc(C(=O)NCCCN3CCOCC3)ccc2Sc2ccc(Br)cc21`, the activation is 9.87% (inactive).

Turning to `C[C@@H]1CN([C@H](C)CO)C(=O)CCCn2cc(nn2)CO[C@H]1CN(C)C(=O)Nc1ccc(N2CCCCC2)cc1`, the activation is 0.76% (inactive).

On to `Cc1ccc2c(c1)C(O)(CC(=O)c1cccnc1)C(=O)N2` (stereo not given), for which the activation was 0.5% (inactive).

Regarding `COc1cccc(CNc2nc(NCc3cccs3)nc3ccsc23)c1`, the activation is 39% (active).

With `Cn1cnnc1SCc1nnc(-c2ccccc2Br)o1`, the activation is 11.2% (inactive).

In the case of `CN(C(=O)CN(CCO)CC(=O)N(C)C(C)(C)Cc1ccccc1)C(C)(C)Cc1ccccc1`, the activation was 125% (active).

Consider `CCC1CCCCN1C(=S)NC(=O)c1ccco1` (stereo not given), for which the activation was 4.61% (inactive).

Turning to `CCOC(=O)c1csc(NC(=O)Nc2cccc(OC)c2)n1`, the activation was 14.4% (inactive).

Consider `Cc1cc(C)c(S(=O)(=O)N2CCC(C(=O)OCc3c(C)noc3C)CC2)c(C)c1`, for which the activation was 5.51% (inactive).

Consider `CCOC(=O)N1CCN(C(=O)c2ccccc2SCC(=O)NCC2CCCCC2)CC1`, for which the activation was 2.29% (inactive).

For the molecule `CCN(CC)Cc1nc2sc(C)c(C)c2c(=O)[nH]1`, the activation is 7.06% (inactive).

For the molecule `COc1ccc2c(c1)C(=O)CC(c1ccccc1)O2` (stereo not given), the activation is 5.95% (inactive).

Regarding `COc1ccc2c(c1)SC(C)CC2=O` (stereo not given), the activation is 5.89% (inactive).

For the molecule `COCc1[nH]nc2c1C(c1ccccc1)N(c1ccccc1)C2=O` (stereo not given), the activation is 0.37% (inactive).

Regarding `CN1C(=O)c2cccc3c(N)ccc(c23)C1=O`, the activation was 119% (active).

For the molecule `Cc1ccc(C(=O)NC(C)c2ccccc2)cc1Br` (stereo not given), the activation was -1.3% (inactive).

As for `CC(C)S(=O)(=O)c1csc(NC(=O)Nc2ccc(Cl)cc2)c1Cl`, the activation was 17.9% (inactive).

For the molecule `COC(=O)C1=C(C)NC(=S)NC1c1ccc(OC)cc1` (stereo not given), the activation was 1.73% (inactive).

Take `CC(=O)Oc1ccc(Cn2c(C)c(C(=O)NCc3ccc(C#N)cc3)sc2=O)cc1`: the activation is 140% (active).

Regarding `CN(C)S(=O)(=O)N1CCC(Oc2cccc(C(=O)NCCCC3CCCC3)c2)CC1`, the activation was 11.3% (inactive).

As to `COC(=O)Cc1nnn2c1[C@H](C)[C@H](c1ccccc1Br)OCC2`, the activation is 2.69% (inactive).

`Cc1ccc(NC(=O)CN2CCc3ccccc3C2)cc1C`: the activation was 9.67% (inactive).

Consider `Cc1ccc(NC(=O)N2c3ccccc3SC2c2ccco2)c(C)c1` (stereo not given), for which the activation was 1.34% (inactive).

Regarding `O=C(/C=C/c1ccc(F)cc1)NC(=S)NNC(=O)c1cccnc1`, the activation was 39.6% (active).

In the case of `Nc1nc2c(ncn2[C@@H]2O[C@H](C(=O)N[C@@H](Cc3ccccc3)C(=O)NCc3ccccc3)[C@@H](O)[C@H]2O)c(=O)[nH]1`, the activation was 5.02% (inactive).

For the molecule `CCCCC(=O)NNC(=S)NC(=O)C(c1ccccc1)c1ccccc1`, the activation is 137% (active).

As for `COc1ccc(NC(=O)C(=O)NCC(c2ccco2)N2CCc3ccccc3C2)cc1` (stereo not given), the activation was 62.3% (active).

For `Cc1ccc(S(=O)(=O)N2CCN(C(=O)CN3C(=O)NC(C)(c4ccc(Cl)cc4)C3=O)CC2)c(C)c1` (stereo not given), the activation was 9.36% (inactive).

For the molecule `CCCN1CNC(=S)N(CCc2ccccc2)C1`, the activation was 4.93% (inactive).

In the case of `OC(c1ccccc1)(c1ccccc1)C1CCN(CCCOc2ccc(-c3ccsc3)cc2)CC1`, the activation was 35.3% (inactive).

`O=c1cnnc(Nc2ccccc2)[nH]1`: the activation was 53% (active).

Consider `CCOC(CNC(=O)C(=O)NCC(c1ccco1)N1CCN(c2ccc(OC)cc2)CC1)OCC` (stereo not given), for which the activation was 3.05% (inactive).

Take `Cc1nn2c3cc(N4CCOCC4)ccc3nc2c2ccccc12`: the activation is 2.7% (inactive).

With `NC(=O)C1=C[C@H](c2csc3ccccc23)C[C@H](OCc2ccc(CO)cc2)O1`, the activation was 60.3% (active).

On to `Cc1ccccc1S(=O)(=O)Cc1ccc(C(=O)NCCN2CCCCC2C)o1` (stereo not given), for which the activation was 8.73% (inactive).

Turning to `C[C@@H]1ON(C)[C@H]2C[C@H]3c4cc(N5CCOCC5)ccc4CCN3C[C@@H]12`, the activation is 2% (inactive).
